Each structure is given as a SMILES string.

As usually defined, the IC50 is the concentration at which inhibition is half-maximal. What is called inhibition is the relative decrease from the control value, in per cent. The term EC50 denotes the concentration that produces a half-maximal response. As a reminder, the CC50 is the concentration at which the toxic effect on the cells reaches its halfway point.

Series [1] has as its system Plasmodium falciparum. The series is described as follows: Antiplasmodial activity chloroquine-sensitive Plasmodium falciparum 3D7 infected in human A+ erythrocytes assessed as inhibition of [3H]-hypoxanthine incorporation after 24 hrs by scintillation counting. Type of series: functional, organism-based.
The subject of series [2] is Plasmodium falciparum. Nature of the series: Resistant factor, ratio of IC50 for chloroquine-resistant Plasmodium falciparum K1 to IC50 for chloroquine-sensitive Plasmodium falciparum 3D7. Type of series: functional. In a few lines:
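Resistance factor computed as IC50 against K1 divided by IC50 against 3D7, both from the [3H]hypoxanthine incorporation assay.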

The nature of series [3]: Inhibition of beta-hematin formation assessed as Ferriprotoporphyrin IX biomineralisation at 1 mg/ml after 24 hrs. Type of series: functional. In a few lines: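 Hemin chloride (0.5 mg/ml in DMSO) mixed with 0.5 M sodium acetate buffer pH 4.4 and drug or solvent control, incubated 37 °C for 24 h. Pellet washed with DMSO to remove unreacted hemin, dissolved in 0.1 N NaOH, absorbance read at 405 nm; percent inhibition relative to control. Highest concentration tested 1 mg/ml.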

The subject of series [4] is Plasmodium falciparum. The series is described as follows: Antiplasmodial activity chloroquine-resistant Plasmodium falciparum K1 infected in human A+ erythrocytes assessed as inhibition of [3H]-hypoxanthine incorporation after 24 hrs by scintillation counting. It is filed as functional, organism-based.
In series [5] the test system is Influenza B virus. Nature of the series: Antiviral activity against Influenza B virus infected in MDCK cells assessed as inhibition of virus-induced cytopathogenicity after 4 days by colorimetric formazan-based MTS assay. As to conditions: 96 h. It is filed as functional, organism-based.
Series [6] deals with Influenza A virus. The series is described as follows: Antiviral activity against Influenza A virus H3N2 infected in MDCK cells assessed as inhibition of virus-induced cytopathogenicity after 4 days by colorimetric formazan-based MTS assay. As to conditions: 96 h. Type of series: functional, organism-based.
The subject of series [7] is Influenza A virus. Nature of the series: Antiviral activity against Influenza A virus H1N1 infected in MDCK cells assessed as reduction visual scoring of virus-induced cytopathogenicity after 4 days. To be noted: 96 h. It is filed as functional, organism-based. In a few lines:
(§1)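 MDCK monolayers infected with 100 CCID50 of influenza A (H1N1 or H3N2) or influenza B, with varying compound concentrations. Cytopathicity read when untreated infected controls reached complete CPE.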
On the technique in general: Damage to the host cells serves as the signal in cytopathic effect assays.

A further series has as its system MDCK. The series is described as follows: Cytotoxicity against MDCK cells assessed as cell viability by colorimetric formazan-based MTS assay. Details: species or system Canis lupus familiaris. As to conditions: dog, mdck. Put shortly:
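Cytotoxicity on MDCK cells; 50% cytotoxic concentration from cell viability measured by colorimetric formazan-based MTS assay.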
Background: Formazan colour is commonly taken as a measure of viable cells.

Series [8] concerns Influenza A virus. The series is described as follows: Antiviral activity against Influenza A virus H1N1 infected in MDCK cells assessed as inhibition of virus-induced cytopathogenicity after 4 days by colorimetric formazan-based MTS assay. It is filed as functional, organism-based. As to conditions: 96 h.
The subject of series [9] is Influenza A virus. Nature of the series: Antiviral activity against Influenza A virus H3N2 infected in MDCK cells assessed as reduction visual scoring of virus-induced cytopathogenicity after 4 days. Type of series: functional, organism-based. As to conditions: 96 h. In a few lines: as §1
Series [10] deals with Influenza B virus. Nature of the series: Antiviral activity against Influenza B virus infected in MDCK cells assessed as reduction visual scoring of virus-induced cytopathogenicity after 4 days. Type of series: functional, organism-based. To be noted: 96 h. Put shortly:
as §1

The nature of series [11]: Cytotoxicity against MDCK cells assessed as minimum compound concentration required to causes microscopically detectable alteration of normal cell morphology. It is filed as cell-based, Canis lupus familiaris. As to conditions: dog. Put shortly:
(§2)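 Confluent, non-proliferating cell cultures were exposed to the compounds. The endpoint was the minimum concentration producing a microscopically detectable alteration of normal cell morphology.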

The nature of series [12]: Cytotoxicity against human HeLa cells assessed as minimum compound concentration required to causes microscopically detectable alteration of normal cell morphology. Type of series: cell-based. Put shortly: as §2
A further series deals with Sindbis virus. Nature of the series: Antiviral activity against Sindbis virus infected in african green monkey Vero cells assessed as inhibition of virus-induced cytopathogenicity after 4 days. It is filed as functional, organism-based. As to conditions: 96 h. In a few lines: (§3)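 Confluent HEL, Vero or HeLa monolayers were inoculated with 100 CCID50 of virus in the presence of varying concentrations of compound. Cytopathicity was scored when it reached completion in untreated, virus-infected control cultures.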

Series [13] deals with Vesicular stomatitis virus. The series is described as follows: Antiviral activity against Vesicular stomatitis virus infected in HeLa cells assessed as inhibition of virus-induced cytopathogenicity after 4 days. It is filed as functional, organism-based. To be noted: 96 h. Put shortly:
(§4)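 Confluent HEL or HeLa monolayers infected with 100 CCID50 of virus in the presence of varying compound concentrations.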

The subject of another series is Human respirovirus 3. Nature of the series: Antiviral activity against Parainfluenza-3 virus infected in african green monkey Vero cells assessed as inhibition of virus-induced cytopathogenicity after 4 days. Type of series: functional, organism-based. As to conditions: Human respirovirus 3, Vero, 96 h. Put shortly: as §3
The subject of series [14] is Respiratory syncytial virus. Nature of the series: Antiviral activity against Respiratory syncytial virus infected in human HeLa cells assessed as inhibition of virus-induced cytopathogenicity after 4 days. It is filed as functional, organism-based. To be noted: 96 h. In a few lines:
as §3

Series [15] concerns Mammalian orthoreovirus 1. The series is described as follows: Antiviral activity against Reovirus-1 infected in african green monkey Vero cells assessed as inhibition of virus-induced cytopathogenicity after 4 days. As to conditions: Mammalian orthoreovirus 1, Vero, 96 h. Type of series: functional, organism-based. Put shortly: as §3
Series [16] has as its system Coxsackievirus B4. The series is described as follows: Antiviral activity against Coxsackie virus B4 infected in human HeLa cells assessed as inhibition of virus-induced cytopathogenicity after 4 days. Type of series: functional, organism-based. To be noted: Enterovirus B, 96 h. In a few lines: as §3
Series [17] is described as follows: Cytotoxicity against african green monkey Vero cells assessed as minimum compound concentration required to causes microscopically detectable alteration of normal cell morphology. It is filed as cell-based. As to conditions: chlorocebus sabaeus. In a few lines: as §2
In the next series the test system is Punta Toro virus. The series is described as follows: Antiviral activity against Punta Toro virus infected in african green monkey Vero cells assessed as inhibition of virus-induced cytopathogenicity after 4 days. It is filed as functional, organism-based. To be noted: 96 h. In a few lines:
as §3

Series [18] concerns Coxsackievirus B4. The series is described as follows: Antiviral activity against Coxsackie virus B4 infected in african green monkey Vero cells assessed as inhibition of virus-induced cytopathogenicity after 4 days. Type of series: functional, organism-based. To be noted: Enterovirus B, 96 h. Put shortly: as §3
A further series relates to Felid alphaherpesvirus 1. Nature of the series: Antiviral activity against Feline herpesvirus infected in cat CRFK cells assessed as inhibition of virus-induced cytopathic effect after 4 days by colorimetric formazan-based MTS assay. It is filed as functional, organism-based. To be noted: Felid alphaherpesvirus 1, CRFK, 96 h.
Series [19] in a line: Cytotoxicity against cat CRFK cells assessed as cell viability by colorimetric formazan-based MTS assay. On the set-up: species or system Felis catus. To be noted: CRFK cells.
The test system of series [20] is Feline infectious peritonitis virus. The series is described as follows: Antiviral activity against FIPV infected in cat CRFK cells assessed as inhibition of virus-induced cytopathic effect after 4 days by colorimetric formazan-based MTS assay. It is filed as functional, cell-based. As to conditions: Alphacoronavirus 1, CRFK, 96 h.
A short description of series [21]: Cytotoxicity against human HEL cells assessed as minimum compound concentration required to causes microscopically detectable alteration of normal cell morphology. It is filed as cell-based. In a few lines: as §2
For the next series, the system named is HeLa. Nature of the series: Cytotoxicity against human HeLa cells assessed as cell viability by colorimetric formazan-based MTS assay.
Series [22] deals with Vesicular stomatitis virus. Nature of the series: Antiviral activity against Vesicular stomatitis virus infected in HEL cells assessed as inhibition of virus-induced cytopathogenicity after 4 days. It is filed as functional, organism-based. As to conditions: 96 h. In a few lines:
as §4

As to `CCOC(=O)c1c(C)nc(Nc2ccccc2Nc2ccnc3cc(Cl)ccc23)nc1-c1ccccc1`, the values for the half-inhibitory concentration (IC50) in the series with Plasmodium falciparum [1] and in the series on Plasmodium falciparum [4] were 14.8 µM and 27.3 µM, respectively. Moreover, in the series with Plasmodium falciparum [2], the “Ratio IC50” value was determined as 1.842. Also, in [3], the inhibition turned out to be 53%.

On to `CCOC(=O)c1c(C)nc(NCC(C)Nc2ccnc3cc(Cl)ccc23)nc1-c1ccccc1` (configuration not stated), for which the IC50 worked out at 15.9 µM with Plasmodium falciparum [1] and 28.1 µM with Plasmodium falciparum [4]. Moreover, the “Ratio IC50” value in the series with Plasmodium falciparum [2] is listed as 1.7683. For the same compound, in [3], the inhibition came to 35%.

For the compound `NC12CC3CC(CC(C3)C1)C2` [AMANTADINE], the EC50 with Influenza B virus [5] was more than 200 µM; in the series with Influenza A virus [6], 4.1 µM; with Influenza A virus [7] it was 89 µM; with Influenza A virus [8], 154 µM; in the series on Influenza A virus [9] it was 5 µM; with Influenza B virus [10] it was more than 200 µM. Besides, the CC50 in the series with MDCK was more than 200 µM. In addition, the MCC in [11] is more than 200 µM.

Consider `Nc1ncnc2c1ncn2C[C@H](O)CO` [(S)-DHPA], for which the MCC in series [12] and in series [17] was more than 250 µM each time. Further, the EC50 with Sindbis virus is more than 250 µM; in [13], 22 µM; in the series with Human respirovirus 3, more than 250 µM; in [14] it was 6 µM; in series [15], 250 µM; in the series on Coxsackievirus B4 [16] it was 29 µM. For the same compound, the EC50 in the series on Punta Toro virus and with Coxsackievirus B4 [18] was more than 250 µM throughout.

Take `CCOC(=O)c1c(C)nc(NCCCCCCCNc2ccnc3cc(Cl)ccc23)nc1-c1ccccc1`: the half-inhibitory concentration (IC50) was 1.13 µM with Plasmodium falciparum [1] and 0.618 µM with Plasmodium falciparum [4]. Further, the “Ratio IC50” value in the series on Plasmodium falciparum [2] was 0.544. In series [3], the inhibition worked out at 89%.

With `N[C@H]1C(C(=O)O)=CC=C[C@@H]1O`, the values for the EC50 (in the series with Felid alphaherpesvirus 1; in series [20]) were 5.2 µg/mL and 8.1 µg/mL, respectively. Also, in [19], the CC50 was more than 100 µg/mL.

Take `CCOC(=O)c1c(C)nc(Nc2ccc(Nc3ccnc4cc(Cl)ccc34)cc2)nc1-c1ccccc1`: the values for the IC50 in the series with Plasmodium falciparum [1] and with Plasmodium falciparum [4] were 0.644 µM and 6.19 µM, respectively. The “Ratio IC50” value in the series with Plasmodium falciparum [2] is recorded as 9.6. Besides, the inhibition in series [3] was 100%.

Turning to `CCOC(=O)c1c(C)nc(NCCCC(C)CNc2ccnc3cc(Cl)ccc23)nc1-c1ccccc1` (configuration not stated), the 50% inhibitory concentration (IC50) in the series with Plasmodium falciparum [1] amounted to 0.287 µM; in the series with Plasmodium falciparum [4] it was 0.86 µM. In addition, the “Ratio IC50” value in the series with Plasmodium falciparum [2] is given as 3.

Turning to `C[C@H]1[C@H](OC(=O)CCC(=O)O)O[C@@H]2O[C@@]3(C)CC[C@H]4[C@H](C)CC[C@@H]1[C@@]24OO3` [ARTESUNATE], the values for the IC50 in the series on Plasmodium falciparum [1] and with Plasmodium falciparum [4] were 0.0053 µM and 0.0028 µM, respectively. For the same compound, the “Ratio IC50” value with Plasmodium falciparum [2] is 0.5418.

For the compound `CCOC(=O)c1c(C)nc(NCCCCCCCCCCNc2ccnc3cc(Cl)ccc23)nc1-c1ccccc1`, the half-inhibitory concentration (IC50) worked out at 1.78 µM in the series with Plasmodium falciparum [1] and 0.488 µM with Plasmodium falciparum [4]. In addition, the “Ratio IC50” value in the series with Plasmodium falciparum [2] turned out to be 0.2744.

As for `Nc1nc(O)c2ncn(COC(CO)CO)c2n1` [GANCICLOVIR], the values for the EC50 (in the series on Felid alphaherpesvirus 1; in series [20]; in [22]) were 4.1 µM, more than 100 µM and more than 100 µM, respectively. Besides, the CC50 is more than 100 µM in series [19] and 222 µM with HeLa. In [21], the MCC was more than 100 µM.

Values taken from ChEMBL document CHEMBL2021854, “2-Aminopyrimidine based 4-aminoquinoline anti-plasmodial agents. Synthesis, biological activity, structure-activity relationship and mode of action studies” (Eur J Med Chem, 2012).
